Measured values gathered from unrelated publications.
RAF1: RAF proto-oncogene serine/threonine-protein kinase (RAF1, Homo sapiens, UniProt P04049)
RAF1 Y340D/Y341D: RAF proto-oncogene serine/threonine-protein kinase (RAF1, Homo sapiens, UniProt P04049, Y340D/Y341D)

SMILES	target	assay	setting	measurement	result
CNCc1ccc(-c2cc(-c3nc(-c4ccc(S(=O)(=O)C(C)C)cc4)cnc3N)on2)cc1	RAF1	enzyme activity, inhibitor	2 µM	inhibition	10%
COc1cc(-c2cc(-c3ccc(N4CCNCC4)cc3)cnc2N)cc(OC)c1OC	RAF1	enzyme activity, inhibitor	0.1 µM	inhibition	2%
C[S+]([O-])c1ccc(-c2nc(-c3ccncc3)c(-c3ccc(F)cc3)[nH]2)cc1 (stereo not shown)	RAF1	cell-free assay	0.5 µM	remaining signal	41.1%
Cc1ccc(Nc2nccc(N(C)c3ccc4c(C)n(C)nc4c3)n2)cc1S(N)(=O)=O	RAF1	enzyme activity, inhibitor	10 µM	inhibition	96%
CCOc1cc(-c2nncn2C)ccc1Nc1ncc2cc(C)nc(NCC(C)(C)C)c2n1	RAF1 Y340D/Y341D	cell-free assay, TR-FRET	1 µM	inhibition	≤ 15%
c1ccc(N2CCN(Cc3nc4ccccc4[nH]3)CC2)nc1	RAF1	binding, competition with immobilised ligand	1 µM	remaining binding	100%
c1nc2c(Nc3ccc4c(c3)OCCO4)nc(Nc3ccc4c(c3)OCCO4)nc2[nH]1	RAF1	enzyme activity, inhibitor	10 µM	activity vs control	95%
Cc1sc(C(=O)NC2COC2)cc1-n1cc(NC(=O)Nc2c(F)cccc2Cl)cn1	RAF1	enzyme activity, inhibitor	10 µM	remaining activity	92.6%
Cc1[nH]c(/C=C2\C(=O)Nc3ccc(F)cc32)c(C)c1C(=O)N[C@H]1CCN(C(=O)N(C)C)C1	RAF1	enzyme activity, inhibitor	0.1 µM	remaining activity	118%
CCOC(=O)c1cc2cc(-c3cc(C(=O)NCc4ccc(C(=O)O)cc4)nn3C)ccc2[nH]1	RAF1	cell-free assay, competition with immobilised ligand	0.1 µM	remaining binding	100%
Cc1ccc(C(=O)Nc2ccc(CN3CCN(C)CC3)c(C(F)(F)F)c2)cc1C#Cc1cnc2cccnn12	RAF1	enzyme activity, inhibitor	23.5 nM	remaining activity	61%
Nc1ncnc2occ(-c3ccc(NC(=O)Nc4cc(C(F)(F)F)ccc4F)cc3)c12	RAF1	cell-free assay, inhibitor	20 µM	remaining signal	0%
CCOCCn1cc(C(=O)Nc2ccc(-n3nc(-c4cccnc4)cc3C(F)(F)F)cn2)ccc1=O	RAF1	cell-free assay, competition with immobilised ligand	1 µM	remaining binding	100%
C=CC(=O)Nc1cc(Nc2nccc(Nc3cc(Cl)c(F)cc3C(C)(C)O)n2)c(OC)cc1N1CC[C@@H](N(C)C)C1	RAF1	enzyme activity, inhibitor	1 µM	inhibition	10%
O=C1Nc2ccc(Cl)cc2C1=Cc1cc(Cl)c(O)c(Cl)c1	RAF1	cell-free assay	0.5 µM	remaining signal	6.93%
CS(=O)(=O)Nc1cccc(-c2csc(NC(=O)CSc3nc4nccnc4c(=O)n3CCc3ccccc3)n2)c1	RAF1 Y340D/Y341D	enzyme activity, inhibitor	10 µM	inhibition	-1%

SMILES	target	assay	setting	measurement	result
CC(C)(C)c1nc2c(s1)c1nc(N)ncc1c1ccc(NS(=O)(=O)c3c(F)cccc3F)c(F)c12	RAF1 Y340D/Y341D	enzyme activity, inhibitor, radiometric	1 µM	remaining activity	9%
O=C(O)[C@@H]1[C@@H](Cn2nnc3ccccc3c2=O)CC[C@H]1C(=O)c1ccc(OCCC2CCOCC2)cc1	RAF1	cell-free assay, competition with immobilised ligand	1 µM	remaining binding	100%
O=C(Nc1cnn(-c2csc(C(=O)NC3COC3)c2)c1)Nc1ccccc1Cl	RAF1	enzyme activity, inhibitor	5 µM	remaining activity	87%
CN(C)C1CCN(CC#Cc2nn(C3CCCC3)c3nc(NCc4ccccc4)ncc23)C1 (stereo not shown)	RAF1 Y340D/Y341D	enzyme activity, inhibitor, FRET	10 µM	inhibition	3%
C[C@H](NC(=O)c1cnc2n1[C@](C)(Cc1ccc(C#N)cc1)C(=O)N2c1cc(Cl)c(F)c(Cl)c1)C(=O)NC1(c2ccccn2)CC1	RAF1	cell-free assay, competition with immobilised ligand	1 µM	remaining binding	100%
CNC(=O)c1cc2c(Oc3ccc(NC(=O)C4(C(=O)Nc5ccc(F)cc5)CC4)cc3)ccnc2cc1OC	RAF1	enzyme activity, inhibitor, radiometric	1 µM	inhibition	83%
CS(=O)(=O)c1cc(C2(NC(=O)c3cncc4c3cnn4-c3ccc(F)cc3)CC2)ccn1	RAF1	cell-free assay, competition with immobilised ligand	1 µM	remaining binding	100%
Cc1cc(NC(=O)c2cccc3cc(-c4cccc5[nH]nc(N)c45)ccc23)ccc1F	RAF1	enzyme activity, inhibitor	0.1 µM	activity vs control	97%
CC(=O)N1CCC(c2ccc(C(=O)NC(=N)N)cc2C(F)(F)F)CC1	RAF1	cell-free assay, competition with immobilised ligand	1 µM	remaining binding	100%
CC(C)c1ccc(NC(=O)c2cccs2)c(-c2nc3ccccc3[nH]c2=O)c1	RAF1	enzyme activity, inhibitor	1 µM	activity vs control	96%
CCN(CC)CCNC(=O)c1c(C)[nH]c(/C=C2\C(=O)Nc3ccc(F)cc32)c1C	RAF1	enzyme activity, inhibitor	0.1 µM	remaining activity	95%
COc1cc2ncnc(Nc3ccc(Oc4ccccc4)c(C)c3C)c2cc1OC	RAF1 Y340D/Y341D	enzyme activity, inhibitor	1 µM	inhibition	-6%
Nc1cnc(N2CCc3cc(S(=O)(=O)Nc4c(F)cc(Cl)cc4F)cc(N4CCCC4=O)c32)nc1	RAF1	cell-free assay, competition with immobilised ligand	1 µM	remaining binding	79%
CNc1cccc2cc(C(=O)Nc3ccc(C(=O)O)cc3)c(=O)[nH]c12	RAF1	enzyme activity, inhibitor	10 µM	inhibition	6.9%
CCN(CC)CCNC(=O)c1c(C)[nH]c(/C=C2\C(=O)Nc3ccc(F)cc32)c1C	RAF1	cell-free assay	0.5 µM	remaining signal	110%
